We go through 56 compounds from ChEMBL document CHEMBL4619802, “Discovery and Characterization of Pure RhlR Antagonists against Pseudomonas aeruginosa Infections” (J Med Chem, 2020).

The target in experiment [1] is T1, HTH-type quorum-sensing regulator RhlR (Pseudomonas aeruginosa (strain ATCC 15692 / PAO1 / 1C / PRS 101 / LMG12228)) (UniProt P54292).
T1 sequence (whole entry): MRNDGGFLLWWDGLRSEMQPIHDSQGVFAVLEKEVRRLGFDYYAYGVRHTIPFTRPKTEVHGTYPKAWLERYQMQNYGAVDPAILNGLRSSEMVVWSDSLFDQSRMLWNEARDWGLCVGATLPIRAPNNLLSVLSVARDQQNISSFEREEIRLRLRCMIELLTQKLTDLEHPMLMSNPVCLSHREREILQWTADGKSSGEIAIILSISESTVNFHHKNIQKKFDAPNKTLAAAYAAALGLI
Nature of the experiment: Agonist activity at Pseudomonas aeruginosa RhlR expressed in Escherichia coli DH5alpha assessed as relative protein activity at 100 uM incubated for 1.5 hrs by luminescence reporter gene assay relative to control.

The target of experiment [2] is T1, HTH-type quorum-sensing regulator RhlR (Pseudomonas aeruginosa (strain ATCC 15692 / PAO1 / 1C / PRS 101 / LMG12228)). In words: Antagonist activity at Pseudomonas aeruginosa RhlR expressed in Escherichia coli DH5alpha assessed as relative protein activity at 100 uM incubated for 1.5 hrs in presence of N-butyryl-L-homoserine lactone by luminescence reporter gene assay relative to control. Also on record: scale not given: the % may be the effect or the level left. In a few lines: (§1)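 E. coli DH5α sdiA mutant carrying RhlR and rhlA::lacZ plasmids, at OD595 0.3 in LB. Compound given with BHL (10 µM per footnote) and 0.4% arabinose, 37 °C for 1.5 h.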

For experiment [3] the target is unchanged. In words: Agonist activity at Pseudomonas aeruginosa RhlR expressed in Escherichia coli DH5alpha assessed as relative protein activity at 1000 uM incubated for 1.5 hrs by luminescence reporter gene assay relative to control.
Experiment [4] has the same target. Nature of the experiment: Modulation of RhlR in Pseudomonas aeruginosa assessed as biofilm formation at 10 uM incubated for 24 hrs under static condition by crystal violet staining based assay relative to control.
The test system of experiment [5] is Pseudomonas aeruginosa. In words: Antibacterial activity against Pseudomonas aeruginosa assessed as bacterial growth at 100 uM incubated for 24 hrs relative to control. It is filed as functional. The procedure, abridged: (§2)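 P. aeruginosa overnight culture (OD595 1.0) diluted 1:20 in AB medium (pH 7.5, 1% glucose, casamino acids, arginine) with compound, in borosilicate bottles, 37 °C for 24 h without shaking. Growth taken as OD595 of the suspended culture. Attached cells washed twice with PBS, stained with 0.1% crystal violet for 10 min, dye eluted in ethanol and read at 545 nm.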

Experiment [6] deals with T1, HTH-type quorum-sensing regulator RhlR (Pseudomonas aeruginosa (strain ATCC 15692 / PAO1 / 1C / PRS 101 / LMG12228)). In words: Antagonist activity at RhlR in Pseudomonas aeruginosa assessed as rhamnolipid production at 100 uM incubated for 24 hrs by Orcinol staining based assay relative to control. Also on record: scale not given: the % may be the effect or the level left.

For experiment [7] the target is unchanged. In words: Antagonist activity at RhlR in Pseudomonas aeruginosa assessed as rhamnolipid production at 10 uM incubated for 24 hrs by Orcinol staining based assay relative to control. Also on record: scale not given: the % may be the effect or the level left.
The subject of experiment [8] is Pseudomonas aeruginosa. Nature of the experiment: Antibacterial activity against Pseudomonas aeruginosa assessed as bacterial growth at 10 uM incubated for 24 hrs relative to control. The class given is functional. The procedure, abridged:
as §2

Experiment [9] deals with T1, HTH-type quorum-sensing regulator RhlR (Pseudomonas aeruginosa (strain ATCC 15692 / PAO1 / 1C / PRS 101 / LMG12228)). Nature of the experiment: Antagonist activity at Pseudomonas aeruginosa RhlR expressed in Escherichia coli DH5alpha assessed as relative protein activity at 10 uM incubated for 1.5 hrs in presence of N-butyryl-L-homoserine lactone by luminescence reporter gene assay relative to control. Also on record: scale not given: the % may be the effect or the level left. The procedure, abridged: as §1

The target is the same in experiment [10]. In words: Modulation of RhlR in Pseudomonas aeruginosa assessed as biofilm formation at 100 uM incubated for 24 hrs under static condition by crystal violet staining based assay relative to control.

Each structure is given as a SMILES string. Active and inactive are the calls of the source. The rule behind the calls is not given here.

As to `CCCC(O)CC(=O)/C=C/c1ccc(O)c(F)c1` (centres undefined), the figures for the Activity in experiment [1] and in experiment [2] were 2% and 60%, respectively.
Consider `CCCCC(O)CC(=O)CCc1ccc(O)c(OC)c1` (centres undefined), for which the Activity came out at 2% in [1] and 62% in experiment [2].
As for `CCCC(O)C#Cc1ccc(F)c(F)c1` (racemic), the Activity is 5% in experiment [3]; 3% in experiment [1]; 73% in [4]; 104% with Pseudomonas aeruginosa [5]; 49% in [6]; 32% in [2]. For the same compound, the Activity in [7] is 73%; in the experiment on Pseudomonas aeruginosa [8], 100%; in experiment [9], 45%; in experiment [10], 60%.
`CCCCC[C@H](O)C#Cc1ccc(O)c(OC)c1`: the Activity in experiment [1] is 3%; in [2], 34%. The outcome in experiment [4] was Active. Besides, the result in the experiment with Pseudomonas aeruginosa [5] was inactive.
Consider `CCCC(O)CC(=O)CCc1cccc(OC)c1` (centres undefined), for which the Activity is 2% in [1] and 90% in experiment [2].
Regarding `CCCC(O)CC(=O)/C=C/c1ccc(OC)c(OC)c1` (centres undefined), the results for the Activity in [1] and in experiment [2] were 1% and 69%, respectively.
As for `CCCC(O)CC(=O)CCc1cccc(O)c1` (centres undefined), the Activity in experiment [1] was determined as 2%; in [2] it was 81%.
On the same counts, the results for `CCCC(O)CC(=O)/C=C/c1ccc(N(C)C)cc1` (centres undefined) are 2% and 53%.
The like results for `CCCC(O)CC(=O)/C=C/c1ccc(Cl)cc1` (centres undefined) were, in that order, 1% and 64%.
On the same counts, the results for `CCCCCC(O)CCc1ccc(F)c(F)c1` (centres undefined) are 5% and 61%.
On to `CCCC(O)CC(=O)CCc1ccc(N(C)C)cc1` (centres undefined), for which the Activity is 1% in [1] and 74% in experiment [2].
On the same counts, the results for `CCCC(O)CC(=O)CCc1ccc(Cl)cc1` (centres undefined) are 2% and 69%.
On the same counts, the results for `CCCCCC(=O)/C=C/c1ccc(O)c(OC)c1` are 2% and 41%.
With `CCCC(O)CC(=O)CCc1ccc(O)cc1` (centres undefined), the Activity turned out to be 3% in experiment [1] and 64% in experiment [2].
Regarding `CCCCCCCCC(O)CC(=O)CCc1ccc(O)c(OC)c1` (centres undefined), the Activity in experiment [1] was 2%; in [2], 41%. Moreover, the result in [4] was Active. The result in the experiment with Pseudomonas aeruginosa [5] was inactive.
For `CCCC(O)CC(=O)CCc1ccc(C)c(C)c1` (centres undefined), the Activity in experiment [1] worked out at 3%; in experiment [2], 82%.
Regarding `CCCC(O)CC(=O)/C=C/c1ccc(F)c(F)c1` (centres undefined), the Activity in [3] was found to be 5%; in experiment [1] it was 2%; in [4] it was 72%; in the experiment with Pseudomonas aeruginosa [5] it was 105%; in experiment [6], 50%; in experiment [2] it was 20%. The Activity in experiment [7] amounted to 63%; with Pseudomonas aeruginosa [8] it was 101%; in experiment [9] it was 60%; in experiment [10] it was 53%.
For the compound `CCCC(O)CC(=O)CCc1ccc(OC)cc1` (centres undefined), the Activity in experiment [1] amounted to 2%; in experiment [2] it was 71%.
In the case of `CCCCCC(=O)CCc1ccc(F)c(F)c1`, the results for the Activity in experiment [1] and in experiment [2] were 4% and 55%, respectively.
The like results for `CCCCCCC(O)CC(=O)CCc1ccc(O)c(OC)c1` (centres undefined) were, in that order, 3% and 83%.
For the compound `CCCCCC(O)CCc1ccc(O)c(OC)c1` (centres undefined), the Activity in [1] worked out at 2%; in experiment [2] it was 45%.
The like results for `CCCC(O)CC(=O)/C=C/c1cc(F)cc(OC)c1` (centres undefined) were, in that order, 3% and 74%.
On the same counts, the results for `CCCC(O)CC(=O)CCc1ccc(O)c(OCC)c1` (centres undefined) are 1% and 98%.
For `CCCCCC(=O)C#Cc1ccc(O)c(OC)c1`, the Activity in experiment [1] came to 3%; in experiment [2], 29%. The outcome in experiment [4] was Active. Also, the result with Pseudomonas aeruginosa [5] was inactive.
In the case of `CCCC(O)CC(=O)CCc1ccc(O)c(F)c1` (centres undefined), the Activity is 1% in [1] and 73% in experiment [2].
The like results for `CCCCC(O)C#Cc1ccc(F)c(F)c1` (racemic) were, in that order, 4% and 71%.
Take `CCCCCC(O)C#Cc1ccc(O)c(OC)c1` (racemic): the Activity in experiment [1] amounted to 3%; in [2] it was 32%. For the same compound, the outcome in experiment [4] was Active. Moreover, the result in the experiment with Pseudomonas aeruginosa [5] was inactive.
`CCCC(O)CC(=O)CCc1ccc(F)c(OC)c1` (centres undefined): the Activity in experiment [1] was found to be 1%; in experiment [2] it was 79%.
With `CCCCCC(=O)CCc1ccc(O)c(OC)c1`, the figures for the Activity in experiment [1] and in [2] were 2% and 49%, respectively.
As for `CCCCCCCC(O)CC(=O)CCc1ccc(O)c(OC)c1` (centres undefined), the results for the Activity in experiment [1] and in experiment [2] were 2% and 90%, respectively.
As to `CCCCCCCCCC(O)CC(=O)CCc1ccc(O)c(OC)c1` (centres undefined), the values for the Activity in experiment [1] and in experiment [2] were 2% and 36%, respectively. In experiment [4], the outcome was Active. Moreover, the result with Pseudomonas aeruginosa [5] was inactive.
Regarding `CCCC[C@H](O)C#Cc1ccc(F)c(F)c1`, the Activity turned out to be 2% in experiment [1] and 64% in experiment [2].
Turning to `CCCC(O)CC(=O)/C=C/c1ccc(OC)cc1` (centres undefined), the Activity in experiment [1] was found to be 1%; in [2], 55%. Moreover, the outcome in experiment [4] was Active. Moreover, in the experiment on Pseudomonas aeruginosa [5], the result was inactive.
Consider `CCCCCC(O)/C=C/c1ccc(F)c(F)c1` (centres undefined), for which the Activity was 5% in experiment [1] and 55% in experiment [2].
On the same counts, the results for `CCCC[C@@H](O)C#Cc1ccc(F)c(F)c1` are 3% and 67%.
The like results for `CCCC(O)CC(=O)CCc1ccc(F)c(F)c1` (centres undefined) were, in that order, 1% and 49%.
Regarding `CCCCC[C@@H](O)C#Cc1ccc(O)c(OC)c1`, the Activity turned out to be 3% in [1] and 27% in [2]. Moreover, in [4], the outcome was Active. The outcome in the experiment with Pseudomonas aeruginosa [5] was inactive.
For the compound `CCCC(O)CC(=O)/C=C/c1ccccc1` (centres undefined), the Activity in experiment [1] is 4%; in experiment [2], 93%.
The like results for `CCCC(O)CC(=O)CCc1ccccc1` (centres undefined) were, in that order, 4% and 88%.
The like results for `CCCC(O)CC(=O)CCc1ccc(OC)c(OC)c1` (centres undefined) were, in that order, 1% and 94%.
The like results for `CCCC(O)CC(=O)/C=C/c1ccc(F)cc1` (centres undefined) were, in that order, 1% and 33%.
Take `CCCC(O)CC(=O)CCc1ccc(O)c(O)c1` (centres undefined): the figures for the Activity in [1] and in [2] were 2% and 47%, respectively.
On the same counts, the results for `CCCCCC(O)C#Cc1ccc(F)c(F)c1` (racemic) are 3% and 74%.
The like results for `CCCCC[C@H](O)C#Cc1ccc(F)c(F)c1` were, in that order, 4% and 67%.
The like results for `CCCC(O)CC(=O)/C=C/c1ccc(C)cc1` (centres undefined) were, in that order, 2% and 65%.
Turning to `CCCCCC(O)/C=C\c1ccc(O)c(OC)c1` (centres undefined), the results for the Activity in experiment [1] and in experiment [2] were 3% and 79%, respectively.
The like results for `CCCC(O)CC(=O)/C=C/c1ccc(F)c(OC)c1` (centres undefined) were, in that order, 1% and 43%.
With `CCCC(O)CC(=O)CCc1ccc(C)cc1` (centres undefined), the Activity amounted to 1% in [1] and 76% in experiment [2].
The like results for `CCCC(O)CC(=O)CCc1ccc(F)cc1` (centres undefined) were, in that order, 2% and 51%.
For `CCCCC[C@@H](O)C#Cc1ccc(F)c(F)c1`, the figures for the Activity in experiment [1] and in [2] were 3% and 72%, respectively.
On the same counts, the results for `CCCC(O)CC(=O)/C=C/c1cccc(O)c1` (centres undefined) are 2% and 78%.
The like results for `CCCC(O)CC(=O)CCc1cc(F)cc(OC)c1` (centres undefined) were, in that order, 3% and 85%.
Consider `CCCC(O)CC(=O)/C=C/c1ccc(O)cc1` (centres undefined), for which the Activity in experiment [1] was 1%; in experiment [2], 51%. For the same compound, in experiment [4], the outcome was Active. Besides, the result in the experiment with Pseudomonas aeruginosa [5] was inactive.
For `CCCC(O)CC(=O)/C=C/c1ccc(C)c(C)c1` (centres undefined), the Activity in experiment [1] stood at 2%; in [2], 72%.
In the case of `CCCCCC(O)/C=C/c1ccc(O)c(OC)c1` (centres undefined), the Activity in experiment [1] turned out to be 2%; in [2], 41%.
Turning to `CCCC(O)CC(=O)/C=C/c1ccc(O)c(OCC)c1` (centres undefined), the Activity in experiment [1] amounted to 1%; in experiment [2], 91%.
